Assay results taken from publication PMC7293934 (Neuropharmacology, 2020).
Several values for one entry are separate records, joined by “and”; a condition that tells them apart may be missing. Equal entries are not always repeated. Entries after “also recorded” stand apart in the source; their conditions may differ. Where two headings read alike, the source gives them in different places.

Tests used:
GluN1/2D [1] = biological target: T1, GluN1/2D (Rattus norvegicus, UniProt P35439+Q62645); assay type: cell-based; conditions: for Increase in glutamate potency / Increase in glycine potency: 10 μM modulator; for Increase in glutamate potency: 50 μM glycine; for Increase in glycine potency: 100 μM glutamate; for Increase in potencies of co-agonists glutamate and glycine: summary statement
T1 sequence (Q62645 28-1323, other chains not shown): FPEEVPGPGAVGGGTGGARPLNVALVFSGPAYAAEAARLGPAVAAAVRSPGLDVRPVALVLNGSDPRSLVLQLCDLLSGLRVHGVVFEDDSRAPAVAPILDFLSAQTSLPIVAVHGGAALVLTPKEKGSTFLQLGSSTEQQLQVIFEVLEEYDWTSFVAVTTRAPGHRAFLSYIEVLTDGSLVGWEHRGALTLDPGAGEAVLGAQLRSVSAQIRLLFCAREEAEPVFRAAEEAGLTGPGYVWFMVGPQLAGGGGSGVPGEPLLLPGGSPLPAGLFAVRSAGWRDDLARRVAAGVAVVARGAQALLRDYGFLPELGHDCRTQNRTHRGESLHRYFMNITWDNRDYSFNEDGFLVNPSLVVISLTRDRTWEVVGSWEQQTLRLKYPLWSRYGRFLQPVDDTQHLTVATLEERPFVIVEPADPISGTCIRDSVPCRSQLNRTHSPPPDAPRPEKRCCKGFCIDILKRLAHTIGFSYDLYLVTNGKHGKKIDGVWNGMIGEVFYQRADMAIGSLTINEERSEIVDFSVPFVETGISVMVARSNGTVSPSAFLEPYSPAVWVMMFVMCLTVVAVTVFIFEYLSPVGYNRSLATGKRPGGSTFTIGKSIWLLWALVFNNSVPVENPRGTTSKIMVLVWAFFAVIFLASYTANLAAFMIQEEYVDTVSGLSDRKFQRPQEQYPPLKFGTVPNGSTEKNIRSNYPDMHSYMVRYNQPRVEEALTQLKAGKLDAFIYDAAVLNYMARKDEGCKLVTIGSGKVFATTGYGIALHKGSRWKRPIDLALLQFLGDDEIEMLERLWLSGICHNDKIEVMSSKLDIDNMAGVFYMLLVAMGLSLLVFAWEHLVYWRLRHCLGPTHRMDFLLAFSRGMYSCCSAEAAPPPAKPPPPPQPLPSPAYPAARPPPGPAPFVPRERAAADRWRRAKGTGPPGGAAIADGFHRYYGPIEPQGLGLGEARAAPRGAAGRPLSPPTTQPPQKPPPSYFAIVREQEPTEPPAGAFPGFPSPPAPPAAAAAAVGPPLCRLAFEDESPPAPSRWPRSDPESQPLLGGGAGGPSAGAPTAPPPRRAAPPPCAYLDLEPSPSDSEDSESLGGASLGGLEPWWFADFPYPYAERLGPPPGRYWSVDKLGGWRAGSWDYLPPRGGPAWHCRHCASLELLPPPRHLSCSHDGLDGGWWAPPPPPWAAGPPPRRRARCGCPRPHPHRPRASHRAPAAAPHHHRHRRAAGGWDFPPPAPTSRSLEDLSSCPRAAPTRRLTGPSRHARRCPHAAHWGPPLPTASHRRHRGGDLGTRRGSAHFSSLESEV

recombinant GluN1/2A/2C = conditions: ref Bhattacharya et al., 2018; cited from earlier work
[2] = test system: hippocampal CA1 pyramidal neurons; conditions: ref Perszyk et al., 2016; cited from earlier work
hippocampal interneurons = conditions: ref Perszyk et al., 2016; cited from earlier work
[3] = test system: NMDA receptor-mediated responses of STN neurons; conditions: ref Swanger et al., 2015; cited from earlier work
[4] = test system: native NMDA receptors expressed by hippocampal CA1 pyramidal neurons; assay type: cell-based, mouse
How it was run: (§1)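 Transverse 300 μm ventral hippocampal slices were cut from P12–18 C57BL/6J mice. Recording was at 32°C in aCSF with 0.2 mM Mg2+, 20 μM DNQX and 10 μM gabazine, using a Cs-based internal. Visually identified CA1 stratum radiatum/lacunosum moleculare interneurons or CA1 pyramidal neurons were held at +40 mV, with Schaffer collateral stimulation every 30–60 s. Sequence was baseline 5–10 min, 10 μM test compound 10–15 min, then 400 μM DL-APV.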

[5] = test system: native NMDA receptors expressed by STN neurons; assay type: cell-based, mouse; conditions: APV 400 μM superfusion
[6] = test system: native NMDA receptors expressed by hippocampal interneurons; assay type: cell-based, mouse
How it was run: as §1

[7] = test system: native NMDA receptors expressed by STN neurons; assay type: cell-based, mouse
How it was run: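 Sagittal 300 μm slices containing STN were cut from P12–18 C57BL/6J mice of either sex. Recording was at 32°C in aCSF with 0.2 mM Mg2+, 20 μM DNQX and 10 μM gabazine, using a Cs-based internal with QX-314, at −40 mV. Internal capsule stimulation was given every 30–60 s during 5–10 min baseline, then 10–15 min vehicle (0.01% DMSO) or 10 μM test compound, then 400 μM DL-APV. Charge transfer was taken as EPSC area.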

[8] = biological target: GluN1/2AC1/2BC2 (triheteromeric GluN1/2A/2B) (Rattus norvegicus, UniProt P35439+Q00959+Q00960); assay type: cell-based
Sequence of GluN1/2AC1/2BC2 (triheteromeric GluN1/2A/2B) (Q00959 23-1464, other chains not shown): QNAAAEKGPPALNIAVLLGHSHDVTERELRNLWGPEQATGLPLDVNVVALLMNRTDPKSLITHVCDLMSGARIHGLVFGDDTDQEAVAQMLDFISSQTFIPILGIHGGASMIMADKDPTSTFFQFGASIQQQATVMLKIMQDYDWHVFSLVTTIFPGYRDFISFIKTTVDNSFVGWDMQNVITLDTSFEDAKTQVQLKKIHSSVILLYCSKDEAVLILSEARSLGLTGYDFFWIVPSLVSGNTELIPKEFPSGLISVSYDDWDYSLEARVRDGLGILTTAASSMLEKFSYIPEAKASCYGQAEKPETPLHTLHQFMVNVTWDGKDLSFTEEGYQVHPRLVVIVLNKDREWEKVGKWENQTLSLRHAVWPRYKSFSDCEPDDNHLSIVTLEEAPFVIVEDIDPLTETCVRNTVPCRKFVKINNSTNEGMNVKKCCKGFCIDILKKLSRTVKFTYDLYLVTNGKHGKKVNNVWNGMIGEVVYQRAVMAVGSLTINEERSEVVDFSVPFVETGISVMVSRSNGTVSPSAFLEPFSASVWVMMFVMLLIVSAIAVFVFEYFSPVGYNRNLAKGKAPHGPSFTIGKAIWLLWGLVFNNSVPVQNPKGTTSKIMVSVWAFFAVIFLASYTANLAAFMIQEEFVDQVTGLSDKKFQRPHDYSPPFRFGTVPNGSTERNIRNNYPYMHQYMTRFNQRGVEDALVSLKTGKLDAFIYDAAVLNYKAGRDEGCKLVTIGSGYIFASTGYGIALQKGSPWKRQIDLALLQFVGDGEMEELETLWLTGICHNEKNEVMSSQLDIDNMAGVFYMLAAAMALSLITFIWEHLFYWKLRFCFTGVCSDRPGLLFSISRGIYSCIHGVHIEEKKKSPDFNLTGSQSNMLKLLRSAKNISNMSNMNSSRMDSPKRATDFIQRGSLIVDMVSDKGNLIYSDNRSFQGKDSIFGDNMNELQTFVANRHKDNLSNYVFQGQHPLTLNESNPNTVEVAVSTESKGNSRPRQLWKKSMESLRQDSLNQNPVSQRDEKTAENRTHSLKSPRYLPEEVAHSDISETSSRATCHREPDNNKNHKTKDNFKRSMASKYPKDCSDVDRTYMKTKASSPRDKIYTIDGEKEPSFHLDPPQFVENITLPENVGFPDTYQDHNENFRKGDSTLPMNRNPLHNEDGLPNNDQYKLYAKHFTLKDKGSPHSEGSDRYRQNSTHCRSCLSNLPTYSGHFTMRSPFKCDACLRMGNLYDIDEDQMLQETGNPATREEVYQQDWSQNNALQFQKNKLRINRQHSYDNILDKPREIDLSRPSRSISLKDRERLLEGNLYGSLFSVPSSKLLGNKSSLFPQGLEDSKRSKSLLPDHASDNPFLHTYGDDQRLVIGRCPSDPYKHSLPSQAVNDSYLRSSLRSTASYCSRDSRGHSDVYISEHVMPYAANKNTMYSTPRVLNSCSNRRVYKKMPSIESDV

[9] = biological target: GluN1/2AC1/2CC2-NK (triheteromeric GluN1/2A/2C) (Rattus norvegicus, UniProt P35439+Q00959+Q00961, N612K); assay type: cell-based; conditions: Hill slope; in the presence of 1 mM Mg2+
GluN1/2C [10] = biological target: T2, GluN1/2C (Rattus norvegicus, UniProt P35439+Q00961); assay type: cell-based
T2 sequence (Q00961 20-1237, other chains not shown): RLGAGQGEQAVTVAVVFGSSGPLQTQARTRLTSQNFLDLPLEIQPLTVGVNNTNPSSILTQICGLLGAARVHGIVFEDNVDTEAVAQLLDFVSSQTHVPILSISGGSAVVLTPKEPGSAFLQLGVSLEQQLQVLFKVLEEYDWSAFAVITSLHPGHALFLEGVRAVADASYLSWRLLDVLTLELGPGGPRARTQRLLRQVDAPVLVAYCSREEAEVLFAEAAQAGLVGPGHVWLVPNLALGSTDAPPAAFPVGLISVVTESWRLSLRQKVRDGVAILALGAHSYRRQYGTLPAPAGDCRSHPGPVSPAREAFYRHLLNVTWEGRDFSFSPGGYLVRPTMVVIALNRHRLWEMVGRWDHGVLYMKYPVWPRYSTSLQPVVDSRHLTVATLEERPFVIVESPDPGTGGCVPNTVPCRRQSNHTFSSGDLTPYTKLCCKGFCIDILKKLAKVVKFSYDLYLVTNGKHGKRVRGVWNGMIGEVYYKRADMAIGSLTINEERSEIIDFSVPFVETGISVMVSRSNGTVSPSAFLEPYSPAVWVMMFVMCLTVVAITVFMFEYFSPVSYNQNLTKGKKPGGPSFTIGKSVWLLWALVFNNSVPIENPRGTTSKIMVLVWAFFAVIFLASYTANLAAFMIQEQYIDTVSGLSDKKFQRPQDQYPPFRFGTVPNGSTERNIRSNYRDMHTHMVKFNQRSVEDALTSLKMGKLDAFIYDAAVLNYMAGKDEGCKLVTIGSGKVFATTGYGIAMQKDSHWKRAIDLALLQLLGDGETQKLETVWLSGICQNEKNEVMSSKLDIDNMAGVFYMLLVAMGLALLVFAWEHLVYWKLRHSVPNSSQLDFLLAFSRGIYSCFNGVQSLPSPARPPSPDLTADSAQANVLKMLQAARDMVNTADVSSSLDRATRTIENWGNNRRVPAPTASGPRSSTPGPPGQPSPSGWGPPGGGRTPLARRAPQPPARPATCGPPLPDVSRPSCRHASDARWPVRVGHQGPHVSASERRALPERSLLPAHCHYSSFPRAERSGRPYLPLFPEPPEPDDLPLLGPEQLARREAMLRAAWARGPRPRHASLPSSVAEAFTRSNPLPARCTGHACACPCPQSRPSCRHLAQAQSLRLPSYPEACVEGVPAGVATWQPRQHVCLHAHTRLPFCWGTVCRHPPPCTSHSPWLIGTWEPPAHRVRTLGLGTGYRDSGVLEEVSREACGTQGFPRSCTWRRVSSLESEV

GluN1/2C [11] = biological target: T2, GluN1/2C; assay: Fast-application whole-cell patch-clamp electrophysiology, HEK293 cells; assay type: cell-based; conditions: 10 μM PTC-174 continuous; 3–5 ms 1 mM glutamate; 10 μM glycine
How it was run: (§2)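 HEK293 cells on poly-D-lysine coverslips in DMEM with 10% dialyzed FBS were calcium-phosphate transfected with GFP, GluN1 and GluN2 cDNAs (1:1:1), with 200 μM D,L-APV and 200 μM 7-chlorokynurenic acid in the medium. About 24 h later, whole-cell recordings were made at 20°C and −60 mV on lifted cells using piezo-driven theta-glass exchange. Cells were accepted at <1000 pA and <10 MΩ series resistance.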

[12] = CNS exposure after systemic administration; assay type: in vivo; conditions: no data shown
GluN1/2A [13] = biological target: GluN1/2A (Rattus norvegicus, UniProt P35439+Q00959); assay type: cell-based
How it was run: (§3)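 Rat GluN1 with GluN2A or GluN2B was expressed from cRNA in Xenopus oocytes. Oocytes were used 2–4 days later and preinjected with 50 mM BAPTA 10–30 min before recording. Two-electrode voltage clamp was at −40 mV and 21–23°C in Ba2+-containing solution, pH 7.4. […] Responses as % of agonist alone were Hill-fitted for EC50, nH and maximal modulation. At least 4 oocytes from ≥2 frogs were used.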

GluN1/2D [14] = biological target: T1, GluN1/2D; assay: Fast-application whole-cell patch-clamp electrophysiology, HEK293 cells; assay type: cell-based; conditions: 10 μM glycine
How it was run: as §2

GluN1/2B = GluN1/2B (Rattus norvegicus, UniProt P35439+Q00960); assay type: cell-based
How it was run: as §3

AMPA (GluA1–4) receptors = assay: Two-electrode voltage-clamp electrophysiology, selectivity over AMPA receptors; assay type: cell-based; conditions: 10 μM PTC-174; activated by 30 μM kainate
How it was run: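 GluA1–4 AMPA receptors were expressed from cRNA in Xenopus oocytes. Two-electrode voltage clamp was at −40 mV and 21–23°C in Ba2+-containing solution, pH 7.4. Currents were evoked by 30 μM kainate with and without 10 μM test compound (DMSO <0.1%). Responses were normalized to control without test compound, from 5–8 oocytes.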

[15] = biological target: GluN1/2BC1/2DC2 (triheteromeric GluN1/2B/2D) (Rattus norvegicus, UniProt P35439+Q00960+Q62645); assay type: cell-based; conditions: Hill slope of PTC-174 concentration-response
GluN1/2CC1/2CC2-NK = GluN1/2CC1/2CC2-NK (Rattus norvegicus, UniProt P35439+Q00961, N612K); assay type: cell-based; conditions: for EC50: EC50, 100 μM glutamate + 50 μM glycine; for nH: Hill slope
Sequence of GluN1/2CC1/2CC2-NK (Q00961 20-836 N612K, other chains not shown): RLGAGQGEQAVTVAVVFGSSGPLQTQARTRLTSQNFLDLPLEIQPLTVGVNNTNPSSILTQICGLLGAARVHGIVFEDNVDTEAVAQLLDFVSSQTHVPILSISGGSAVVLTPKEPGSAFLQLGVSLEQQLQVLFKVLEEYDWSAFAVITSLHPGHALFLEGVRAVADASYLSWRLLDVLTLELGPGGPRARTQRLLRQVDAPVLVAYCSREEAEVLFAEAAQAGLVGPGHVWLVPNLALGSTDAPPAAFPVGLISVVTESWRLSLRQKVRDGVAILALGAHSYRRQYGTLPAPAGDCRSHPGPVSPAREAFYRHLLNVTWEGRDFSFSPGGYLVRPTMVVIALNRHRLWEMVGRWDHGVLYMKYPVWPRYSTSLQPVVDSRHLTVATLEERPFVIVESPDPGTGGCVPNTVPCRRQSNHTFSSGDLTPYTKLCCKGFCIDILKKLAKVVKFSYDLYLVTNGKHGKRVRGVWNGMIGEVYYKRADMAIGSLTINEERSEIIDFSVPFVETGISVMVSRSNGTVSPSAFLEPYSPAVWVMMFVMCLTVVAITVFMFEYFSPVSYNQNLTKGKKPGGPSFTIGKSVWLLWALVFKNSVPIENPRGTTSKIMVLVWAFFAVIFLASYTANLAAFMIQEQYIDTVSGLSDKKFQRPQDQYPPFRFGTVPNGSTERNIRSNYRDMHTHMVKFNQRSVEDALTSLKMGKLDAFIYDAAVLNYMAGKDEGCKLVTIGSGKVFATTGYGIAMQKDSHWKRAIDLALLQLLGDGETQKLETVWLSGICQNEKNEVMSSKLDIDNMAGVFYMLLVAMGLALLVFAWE

[16] = test system: kainate (GluK1–2) receptors; assay type: cell-based; conditions: 10 μM PTC-174; activated by 100 μM glutamate; concanavalin A pre-incubation
How it was run: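 Oocytes expressing GluK1 or GluK2 were incubated 10 min in 1 mg/ml concanavalin A in recording solution. They were then clamped at −40 mV at 21–23°C in Ba2+-containing solution, pH 7.4. […] Responses were normalized to control without test compound, from 5–8 oocytes.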

GluN1/2A [17] = conditions: read-out: glycine EC50; in the absence of PTC-174; ref Yi et al. 2016; cited from earlier work
[18] = Hill slope of PTC-174 concentration-response
[19] = 10 μM PTC-174, 10 μM glutamate + 1 μM glycine
[20] = 100 μM glutamate + 50 μM glycine
[21] = relative to the response activated by glutamate + glycine + PTC-174
[22] = control (no modulator), continuous 50 μM glycine

COc1ccc(OCC2c3cc(OC)c(OC)cc3CCN2C(=O)c2cccc(Cl)c2)cc1 (single isomer, unassigned; (+)) [(+)-CIQ, (3-Chlorophenyl){6,7-dimethoxy-1-[(4-methoxyphenoxy)methyl]-3,4-dihydro-2(1H)-isoquinolinyl}methanone]
Increase in glutamate potency (GluN1/2D [1]): no effect on glutamate potency | Increase in glycine potency (GluN1/2D [1]): no significant effect on glycine potency | Increase in potencies of co-agonists glutamate and glycine (GluN1/2D [1]): no effect on agonist potencies | Efficacy relative to GluN1/2C (recombinant GluN1/2A/2C): nearly as efficacious at recombinant GluN1/2A/2C as at GluN1/2C | Effect on NMDA receptor-mediated EPSCs [2]: no effect on NMDA receptor-mediated EPSCs | Effect on EPSC decay time (hippocampal interneurons): did not affect the EPSC decay time | Effect on NMDA receptor-mediated responses of STN neurons [3]: potentiate

NC(CCCP(=O)(O)O)C(=O)O (stereo not drawn) [APV, 2-Amino-5-phosphonovalerate, reference compound]
Effect on NMDA receptor-mediated EPSCs ([4]; APV 400 μM superfusion): completely blocked the NMDA receptor-mediated EPSCs | Effect on NMDA-evoked current [5]: eliminated; also recorded: completely blocked the response to NMDA | Effect on NMDA receptor-mediated EPSCs ([6]; APV 400 μM superfusion): completely blocked the NMDA receptor-mediated EPSCs | Effect on NMDA receptor-mediated EPSCs ([7]; APV 400 μM superfusion): completely blocked the NMDA receptor-mediated EPSCs

CC(C)(C)c1ccc(-c2nc3n(c(=O)c2C#N)CCCS3)cn1 [PTC-174, 8-(6-(tert-butyl)pyridin-3-yl)-6-oxo-3,4-dihydro-2H,6H-pyrimido[2,1-b][1,3]thiazine-7-carbonitrile]
EC50 [8]: 19.7 ± 1.5 µM | nH [8, 18]: −1.0 | Effect on current responses (in words) ([8]; maximal glutamate plus glycine): partial inhibition; also recorded: partial antagonist | nH [9]: 1.2 | τfast ([4]; 10 μM PTC-174, +40 mV, baseline 56.0 ± 3.3): 64.3 ± 9.3 ms | τw (weighted EPSC decay time constant) ([4]; 10 μM PTC-174, +40 mV, baseline 150.1 ± 10.0): 187.3 ± 20.0 ms | τslow ([4]; 10 μM PTC-174, +40 mV, baseline 382.5 ± 38.8): 416.1 ± 36.9 ms | Potentiation of responses at low glycine (GluN1/2C [10]; [19]): ~ 10 fold | Increase in glycine potency (GluN1/2C [10]; 10 μM modulator, 100 μM glutamate): 4.7 fold | Maximal modulation (% control) (GluN1/2C [10]; [20]): 1095 ± 29 % control | nH (GluN1/2C [10]; [18]): 1.2 | Maximal potentiation of current responses (GluN1/2C [10]; maximal glutamate plus glycine): > 10 fold | Current response to glutamate only + PTC-174 (GluN1/2C [10]; [21]): 1.5% ± 0.1 | Current response to glycine only + PTC-174 (GluN1/2C [10]; [21]): 4.0% ± 0.9 | Increase in potencies of co-agonists glutamate and glycine (GluN1/2C [10]; summary statement): 2- to 5 fold | Potentiation of responses at low glycine (GluN1/2D [1]; [19]): ~ 10 fold | Increase in glutamate potency (GluN1/2D [1]): 2.5 fold | Increase in glycine potency (GluN1/2D [1]): 4.8 fold | Maximal modulation (% control) (GluN1/2D [1]; [20]): 1265 ± 67 % control | nH (GluN1/2D [1]; [18]): 1.2 | Maximal potentiation of current responses (GluN1/2D [1]; maximal glutamate plus glycine): > 10 fold and 13 fold | Increase in potencies of co-agonists glutamate and glycine (GluN1/2D [1]): 2- to 5 fold | Enhancement of peak responses (GluN1/2C [11]): 3.7 fold | CNS exposure [12]: readily achieves CNS exposure after systemic administration | Potentiation of responses at low glycine (GluN1/2A [13]; [19]): 1.6 fold | Maximal modulation (% control) (GluN1/2A [13]; 100 μM glutamate + 50 μM glycine, control = response without PTC-174, inhibition): 39 ± 4 % control | nH (GluN1/2A [13]; [18]): −1.1 | Effect on current responses (in words) (GluN1/2A [13]; maximal glutamate plus glycine): concentration-dependent partial inhibition; also recorded: partial antagonist | Enhancement of peak responses (GluN1/2D [14]; 10 μM PTC-174 continuous, 3–5 ms 1 mM glutamate): 5.3 fold | Potentiation of response to 2 second glutamate application (GluN1/2D [14]; 10 μM PTC-174 present before and during 1 mM glutamate exposure): 6.3 fold | Potentiation of responses at low glycine (GluN1/2B; [19]): 1.8 fold | Maximal modulation (% control) (GluN1/2B; [20]): 180 ± 4 % control | nH (GluN1/2B; [18]): 1.3 | Maximal potentiation of current responses (GluN1/2B; maximal glutamate plus glycine): 1.8 fold | Effect on current responses (AMPA (GluA1–4) receptors): did not affect current responses | nH [15]: 1.0 | τfast ([6]; 10 μM PTC-174, +40 mV, baseline 113.7 ± 27.2): 147.3 ± 46.5 ms | Peak amplitude ([6]; 10 μM PTC-174, +40 mV, baseline 132.6 ± 20.1): 157 ± 23 pA and 156.6 ± 23.3 pA | τw (weighted EPSC decay time constant) ([6]; 10 μM PTC-174, +40 mV, baseline 191.6 ± 6.6): 292.0 ± 41.8 ms | τslow ([6]; 10 μM PTC-174, +40 mV, baseline 321.4 ± 36.0): 522.4 ± 154.9 ms | EC50 (GluN1/2CC1/2CC2-NK; in the presence of 1 mM Mg2+): 4.5 ± 0.2 µM | EC50 (GluN1/2CC1/2CC2-NK; without Mg2+): 5 ± 0.5 µM | nH (GluN1/2CC1/2CC2-NK; in the presence of 1 mM Mg2+): 1.2 | nH (GluN1/2CC1/2CC2-NK; without Mg2+): 1.4 | Effect on current responses [16]: did not affect current responses | Charge transfer ([7]; 10 μM PTC-174, −40 mV, baseline 12.9 ± 1.4): 15.9 ± 2.4 pA·S | τfast ([7]; 10 μM PTC-174, −40 mV, baseline 49.6 ± 5.5): 69.3 ± 10.1 ms | τw (weighted EPSC decay time constant) ([7]; 10 μM PTC-174, −40 mV, baseline 111.0 ± 7.1): 166.7 ± 21.3 ms and 166.7 ± 2.1 ms | τslow ([7]; 10 μM PTC-174, −40 mV, baseline 226.2 ± 21.8): 397.7 ± 131.5 ms

N[C@@H](CCC(=O)O)C(=O)O [glutamate, reference compound]
nH (glutamate) (GluN1/2C [10]; [22]): 1.3 | nH (glutamate) (GluN1/2D [1]; [22]): 1.7 and 1.5

NCC(=O)O [glycine]
EC50 (GluN1/2A [17]): 1.1 µM
